Usually IC50 stands for the midpoint of a concentration-inhibition curve.

From ChEMBL document CHEMBL1177638, “Synthesis of pyrrolo[3,2-h]quinolinones with good photochemotherapeutic activity and no DNA damage” (Bioorg Med Chem, 2010) come the findings set out here.

The test system of the first assay is Jurkat. Description: Phototoxicity against human Jurkat cells irradiated with 3.75 J/cm'2 after 72 hrs by MTT assay. It counts as functional, cell-based. As to conditions: light or radiation study. The method, boiled down:
(§1)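 Cells were seeded at 8 × 10³ and preincubated 18 h at 37 °C, 5% CO₂. Jurkat and K-562 grew in RPMI-1640, MCF-7 and NCTC-2544 in DMEM, and LoVo in Ham's F12, all with 10% FBS plus penicillin and streptomycin. Compounds in DMSO were diluted in HBSS, pH 7.2 (range 20–0.31; DMSO ≤1%) and applied 30 min at 37 °C. Wells were then UV-A irradiated (365 nm; 2.5 or 3.75 J/cm²), medium was replaced, and MTT was read after 72 h.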
`O=c1[nH]c2c(cc1S(=O)(=O)c1ccccc1)CCc1ccn(-c3ccccc3)c1-2`: the IC50 was > 20000 nM.

`COc1ccc(Cn2ccc3c2-c2[nH]c(=O)c(S(=O)(=O)c4ccccc4)cc2CC3)cc1` had an IC50 of 1200 nM.

Consider `O=c1[nH]c2c(cc1S(=O)(=O)c1ccccc1)CCc1cc[nH]c1-2`, for which the IC50 was > 20000 nM.

`CCOC(=O)c1cc2c(n1Cc1ccc(C)cc1)-c1[nH]c(=O)c(S(=O)(=O)c3ccccc3)cc1CC2` returned an IC50 of 1200 nM.

In turn, `CCOC(=O)c1cc2c([nH]1)-c1[nH]c(=O)c(S(=O)(=O)c3ccccc3)cc1CC2` showed an IC50 of 2500 nM.

For the next assay, the system named is MCF7. Description: Phototoxicity against human MCF7 cells irradiated with 2.5 J/cm'2 after 72 hrs by MTT assay. The assay is classed as functional, cell-based. As to conditions: MCF7, light or radiation study. The method, boiled down:
as §1
Regarding `O=c1[nH]c2c(cc1S(=O)(=O)c1ccccc1)CCc1ccn(-c3ccccc3)c1-2`, the IC50 was > 20 µM.

`COc1ccc(Cn2ccc3c2-c2[nH]c(=O)c(S(=O)(=O)c4ccccc4)cc2CC3)cc1`: the IC50 was 4.2 µM.

`O=c1[nH]c2c(cc1S(=O)(=O)c1ccccc1)CCc1cc[nH]c1-2`: the IC50 was > 20 µM.

`CCOC(=O)c1cc2c(n1Cc1ccc(C)cc1)-c1[nH]c(=O)c(S(=O)(=O)c3ccccc3)cc1CC2` had an IC50 of 1.7 µM. This counts as single-digit micromolar.

In turn, `CCOC(=O)c1cc2c([nH]1)-c1[nH]c(=O)c(S(=O)(=O)c3ccccc3)cc1CC2` displayed an IC50 of 6.1 µM.

System in a further assay: not listed separately
Put plainly: Phototoxicity against human sNCTC-2544 cells irradiated with 3.75 J/cm'2 after 72 hrs by MTT assay. Conditions: NCTC-2544, light or radiation study. The assay is classed as functional, cell-based. The method in brief:
as §1
On the technique in general: Formazan colour is commonly taken as a measure of viable cells.
For the compound `O=c1[nH]c2c(cc1S(=O)(=O)c1ccccc1)CCc1ccn(-c3ccccc3)c1-2`, the IC50 was > 20 µM.

`COc1ccc(Cn2ccc3c2-c2[nH]c(=O)c(S(=O)(=O)c4ccccc4)cc2CC3)cc1` came in with an IC50 of 2.7 µM. In other words, the single-digit micromolar range.

Turning to `O=c1[nH]c2c(cc1S(=O)(=O)c1ccccc1)CCc1cc[nH]c1-2`, the IC50 is > 20 µM.

`CCOC(=O)c1cc2c(n1Cc1ccc(C)cc1)-c1[nH]c(=O)c(S(=O)(=O)c3ccccc3)cc1CC2` displayed an IC50 of 2.2 µM. That is a single-digit micromolar value.

In the case of `CCOC(=O)c1cc2c([nH]1)-c1[nH]c(=O)c(S(=O)(=O)c3ccccc3)cc1CC2`, half-maximal inhibition (IC50) was put at 7.2 µM.

The next assay deals with K562. Description: Phototoxicity against human K562 cells irradiated with 2.5 J/cm'2 after 72 hrs by MTT assay. The assay is classed as functional, cell-based. Conditions: K562, light or radiation study. The method, boiled down: as §1
`O=c1[nH]c2c(cc1S(=O)(=O)c1ccccc1)CCc1ccn(-c3ccccc3)c1-2`: the IC50 is > 20 µM.

Turning to `COc1ccc(Cn2ccc3c2-c2[nH]c(=O)c(S(=O)(=O)c4ccccc4)cc2CC3)cc1`, the IC50 was determined as 3.1 µM.

`O=c1[nH]c2c(cc1S(=O)(=O)c1ccccc1)CCc1cc[nH]c1-2`: the IC50 was > 20 µM.

For `CCOC(=O)c1cc2c(n1Cc1ccc(C)cc1)-c1[nH]c(=O)c(S(=O)(=O)c3ccccc3)cc1CC2`, the IC50 was found to be 1.3 µM. That is a single-digit micromolar value.

As for `CCOC(=O)c1cc2c([nH]1)-c1[nH]c(=O)c(S(=O)(=O)c3ccccc3)cc1CC2`, the IC50 was 6.1 µM.

The next assay concerns Jurkat. Description: Phototoxicity against human Jurkat cells irradiated with 2.5 J/cm'2 after 72 hrs by MTT assay. The assay is classed as functional, cell-based. As to conditions: light or radiation study. The method in brief:
as §1
Turning to `O=c1[nH]c2c(cc1S(=O)(=O)c1ccccc1)CCc1ccn(-c3ccccc3)c1-2`, the IC50 was > 20000 nM.

`COc1ccc(Cn2ccc3c2-c2[nH]c(=O)c(S(=O)(=O)c4ccccc4)cc2CC3)cc1` had an IC50 of 1600 nM.

Take `O=c1[nH]c2c(cc1S(=O)(=O)c1ccccc1)CCc1cc[nH]c1-2`: the IC50 was > 20000 nM.

In turn, `CCOC(=O)c1cc2c(n1Cc1ccc(C)cc1)-c1[nH]c(=O)c(S(=O)(=O)c3ccccc3)cc1CC2` had an IC50 of 1500 nM.

On to `CCOC(=O)c1cc2c([nH]1)-c1[nH]c(=O)c(S(=O)(=O)c3ccccc3)cc1CC2`, for which the IC50 was determined as 3500 nM. Compared with the last compound, the IC50 is about 2.3-fold higher.

System in the next assay: not listed separately
Put plainly: Phototoxicity against human sNCTC-2544 cells irradiated with 2.5 J/cm'2 after 72 hrs by MTT assay. It counts as functional, cell-based. Conditions: NCTC-2544, light or radiation study. The method in brief:
as §1
For `O=c1[nH]c2c(cc1S(=O)(=O)c1ccccc1)CCc1ccn(-c3ccccc3)c1-2`, the IC50 is > 20 µM.

In the case of `COc1ccc(Cn2ccc3c2-c2[nH]c(=O)c(S(=O)(=O)c4ccccc4)cc2CC3)cc1`, the IC50 came to 4.3 µM.

With `O=c1[nH]c2c(cc1S(=O)(=O)c1ccccc1)CCc1cc[nH]c1-2`, the 50% inhibitory concentration (IC50) was > 20 µM.

In turn, `CCOC(=O)c1cc2c(n1Cc1ccc(C)cc1)-c1[nH]c(=O)c(S(=O)(=O)c3ccccc3)cc1CC2` returned an IC50 of 2.7 µM.

Take `CCOC(=O)c1cc2c([nH]1)-c1[nH]c(=O)c(S(=O)(=O)c3ccccc3)cc1CC2`: the midpoint of inhibition, the IC50, lay at 9.3 µM.

A further assay concerns MCF7. Put plainly: Phototoxicity against human MCF7 cells irradiated with 3.75 J/cm'2 after 72 hrs by MTT assay. The assay is classed as functional, cell-based. Conditions: MCF7, light or radiation study. The method, boiled down: as §1
As to `O=c1[nH]c2c(cc1S(=O)(=O)c1ccccc1)CCc1ccn(-c3ccccc3)c1-2`, the IC50 was > 20 µM.

The compound `COc1ccc(Cn2ccc3c2-c2[nH]c(=O)c(S(=O)(=O)c4ccccc4)cc2CC3)cc1` showed an IC50 of 1.8 µM.

Turning to `O=c1[nH]c2c(cc1S(=O)(=O)c1ccccc1)CCc1cc[nH]c1-2`, the IC50 was > 20 µM.

Compound `CCOC(=O)c1cc2c(n1Cc1ccc(C)cc1)-c1[nH]c(=O)c(S(=O)(=O)c3ccccc3)cc1CC2` gave a half-maximal inhibitory concentration (IC50) of 1.4 µM.

In turn, `CCOC(=O)c1cc2c([nH]1)-c1[nH]c(=O)c(S(=O)(=O)c3ccccc3)cc1CC2` registered an IC50 of 4.3 µM.

The next assay relates to LoVo. Put plainly: Phototoxicity against human LoVo cells irradiated with 3.75 J/cm'2 after 72 hrs by MTT assay. The assay is classed as functional, cell-based. As to conditions: light or radiation study. The method in brief:
as §1
As to `O=c1[nH]c2c(cc1S(=O)(=O)c1ccccc1)CCc1ccn(-c3ccccc3)c1-2`, the IC50 was > 20 µM.

In turn, `COc1ccc(Cn2ccc3c2-c2[nH]c(=O)c(S(=O)(=O)c4ccccc4)cc2CC3)cc1` displayed an IC50 of 2 µM.

Consider `O=c1[nH]c2c(cc1S(=O)(=O)c1ccccc1)CCc1cc[nH]c1-2`, for which the IC50 was > 20 µM.

In turn, `CCOC(=O)c1cc2c(n1Cc1ccc(C)cc1)-c1[nH]c(=O)c(S(=O)(=O)c3ccccc3)cc1CC2` showed an IC50 of 1 µM.

As to `CCOC(=O)c1cc2c([nH]1)-c1[nH]c(=O)c(S(=O)(=O)c3ccccc3)cc1CC2`, the IC50 was 4.6 µM.

Another assay relates to LoVo. Description: Phototoxicity against human LoVo cells irradiated with 2.5 J/cm'2 after 72 hrs by MTT assay. The assay is classed as functional, cell-based. Conditions: light or radiation study. The method in brief: as §1
On to `O=c1[nH]c2c(cc1S(=O)(=O)c1ccccc1)CCc1ccn(-c3ccccc3)c1-2`, for which the IC50 was > 20 µM.

Take `COc1ccc(Cn2ccc3c2-c2[nH]c(=O)c(S(=O)(=O)c4ccccc4)cc2CC3)cc1`: the IC50 was 2.8 µM.

For `O=c1[nH]c2c(cc1S(=O)(=O)c1ccccc1)CCc1cc[nH]c1-2`, the IC50 is > 20 µM.

As to `CCOC(=O)c1cc2c(n1Cc1ccc(C)cc1)-c1[nH]c(=O)c(S(=O)(=O)c3ccccc3)cc1CC2`, the concentration for half-maximal inhibition (IC50) was found to be 1.6 µM.

In the case of `CCOC(=O)c1cc2c([nH]1)-c1[nH]c(=O)c(S(=O)(=O)c3ccccc3)cc1CC2`, it took 5.5 µM to reach half-maximal inhibition (IC50).

A further assay relates to K562. Description: Phototoxicity against human K562 cells irradiated with 3.75 J/cm'2 after 72 hrs by MTT assay. It counts as functional, cell-based. As to conditions: K562, light or radiation study. The method in brief: as §1
In the case of `O=c1[nH]c2c(cc1S(=O)(=O)c1ccccc1)CCc1ccn(-c3ccccc3)c1-2`, the IC50 was > 20 µM.

`COc1ccc(Cn2ccc3c2-c2[nH]c(=O)c(S(=O)(=O)c4ccccc4)cc2CC3)cc1`: half-maximal inhibition (IC50) required 2.5 µM.

In the case of `O=c1[nH]c2c(cc1S(=O)(=O)c1ccccc1)CCc1cc[nH]c1-2`, the IC50 was > 20 µM.

`CCOC(=O)c1cc2c(n1Cc1ccc(C)cc1)-c1[nH]c(=O)c(S(=O)(=O)c3ccccc3)cc1CC2` showed an IC50 of 1 µM.

For the compound `CCOC(=O)c1cc2c([nH]1)-c1[nH]c(=O)c(S(=O)(=O)c3ccccc3)cc1CC2`, the IC50 turned out to be 5.3 µM. This IC50 is about 5.3-fold higher than that of the compound before.
